In the EternaBench riboswitch data:

Tested on: MS2 coat protein
Assay: apparent Kd, MS2 coat protein; higher = weaker binding; RNA-MaP array; FMN 200 µM where present
Summary of the method: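 The titrant was SNAP-549-labelled MS2 coat protein, run from 0.7 or 1.5 nM in doubling steps to 3 µM. It was applied to designs transcribed by stalled E. coli RNA polymerase on Illumina sequencing-chip clusters, without ligand first and then with constant ligand, in 100 mM Tris-HCl pH 7.5, 80 mM KCl, 4 mM MgCl2, BSA, DTT, yeast tRNA and Tween-20. The apparent Kd is the median of filtered per-cluster binding-curve fits, with green signal normalised to red-channel RNA signal and control-cluster median Fmax.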

[1] = designed as: OFF switch for flavin mononucleotide, no ligand
[2] = ligand present: flavin mononucleotide, designed as: OFF switch for flavin mononucleotide
[3] = designed as: ON switch for flavin mononucleotide, no ligand
[4] = ligand present: flavin mononucleotide, designed as: ON switch for flavin mononucleotide

Sequence | apparent Kd [1] [nM] | apparent Kd [2] [nM] | apparent Kd [3] [nM] | apparent Kd [4] [nM]
CCAUGCAGUGUGAGGAUAUGCUGGUCCUUGGAUCAGCAGAAGGCACAUGAGGAUCACCCAUGUGAAUAGCGUGG | 44.6 | 356 | – | –
CCAUGGCUGUGAGGAUAUGUCUGACAAAGUCAGACAGAAGGCACAUGAGGAUCACCCAUGUGAGGAAAACCACAUUUGCCAUGG | 5.81 | 6.29 | – | –
CCAUGGCUGUUAGGAUAUGUCUGACAAAGUCAGACAGAAGGGACAUGAGGAUCACCCAUGUGAAGAAAACCACAUUUGCCAUGG | 7.74 | 7.72 | – | –
CCCAGUGCAUCAGGAUAUCCUCACAUGAGGAUCACCCAUGUAAUGAGCCGAGGAGAAGGGAUGUGAACUCCAGUUACCGAUCGU | – | – | 267 | 42.2
CCCAUCAGAGGAUAUACAUGAGGAUCACCCAUGUCAAUCGAACGGGAUGGGAGGUUAGGUAGAAGGUUGUGGAA | 15.2 | 16.9 | – | –
CCCGGGCCUGUGAGGAUAUCGGGCCCGAAAGGGCCCGAGAAGGCACAUGAGGAUCACCCAUGUAAGGGUUUGGG | 27.4 | 19.7 | – | –
CCCGUGUAAGGAUAUGACAAUGGUAUCUUCGGAUACCAUUGUCAGAAGGUACAUGAGGAUCACCCAUGUAACAC | 28.8 | 108 | – | –
CCCGUGUGUUAAGGAUAUGGCAGGCGCGUUGAACCAGAAGGUAGCACAUGAGGAUCACCCAUGUGAAUGCUCACGAAUCGAGCG | 31.3 | 26.8 | – | –
CCCUCACAUGAGGAUCACCCAUGUCAGGAUAUCUAGUCAGACAGUGUAGCACUAAUGAAGAGAAGGGACGUAUG | 25.6 | 26.8 | – | –
CCCUCACAUGAGGAUCACCCAUGUCAGGAUAUUCGAGGCGCAAAUACGCCAAAUGCAGGAAGAAGGGACGUGCC | 15.5 | 22.4 | – | –
CCGAGGCUAGGAUAUUGACGAUAAUACAUGAGGAUCACCCAUGUGAGUCGUGUAUGCGCGCAAGAAGGAGUAAUAA | 14 | 17.6 | – | –
CCGCAAAUGCAGGAUAUCGUAUCGGAAACGAUACGAGAAGGGUAAACAUGAGGAUCACCCAUGUUCCUUAACGG | 17.9 | 17 | – | –
CCGCAUAAGCAGGAUAUCGUAUCGGAUACGAUACGAGAAGGGUUUACAUGAGGAUCACCCAUGUUCCUUAGCGG | 29.7 | 48.1 | – | –
CCGCCACAUGAGGAUCACCCAUGUCAGGAUAUCUAUCAUAGCAUCGAAAGAUGCGGGUAGAGAAGGGACUAUCC | 28.8 | 32.2 | – | –
CCGCCUCUAGUCAGGAUAUUUACGGAAGAGCACGAAGAGAAGGGACAUGAGGAUCACCCAUGUUUGAUCACGGC | 30.5 | 31.4 | – | –
CCGGAAAGGAAGGAUAUGCUAGACGAGAGUCUAGCAGAAGGUCCUACAUGAGGAUCACCCAUGUGGCCUCCCGG | 139 | 627 | – | –
CCGGAAAUAGAGGAUAUAGUACUGGAUACAGUACUAGAAGGCUAUACAUGAGGAUCACCCAUGUGUCCUACCGG | 16 | 32.4 | – | –
CCGGAAGUACAGGAUAUCGUAUCGGAUACGAUACGAGAAGGGUAUACAUGAGGAUCACCCAUGUGUCCUACCGG | 29.3 | 31.5 | – | –
CCGGAAUAGCAGGAUAUAGGAGUCGAUAGACACCUAGAAGGGCUGACAUGAGGAUCACCCAUGUGUCCUACCGG | 81.2 | 50.8 | – | –
CCGGAAUCCUAGGAUAUGCUAGACGAGAGUCUAGCAGAAGGAGGAACAUGAGGAUCACCCAUGUGUCCUACCGG | 17.7 | 21 | – | –
CCGGAUACGGGUAGCCUGACAUGAGGAUCACCCAUGUGAUCCAAGGAUAUGGAUCCUAAUUGGAUCCAGAAGGUGGUUGGCUAC | – | – | 682 | 369
CCGGAUACGGGUAGCCUGACAUGAGGAUCACCCAUGUGAUCCUAGGAUAUGGAUCCUAAUUGGAUCCAGAAGGAGGUUGGCUAC | – | – | 860 | 436

Sequence | apparent Kd [1] [nM] | apparent Kd [2] [nM] | apparent Kd [3] [nM] | apparent Kd [4] [nM]
CCGGAUUAGGAGGAUAUAGGAGUCGAUAGACACCUAGAAGGCCUAACAUGAGGAUCACCCAUGUGUCCUACCGG | 21.9 | 90.8 | – | –
CCGGCUGCUGUGAGGAUAUGCCUGUGCGCCCGCGGGCAGAAGGCACAUGAGGAUCACCCAUGUCCUGCGGUCCC | 39 | 41.2 | – | –
CCGUGGCAAGGAUAUACAUAGGAGAGGAAGGCAAGAGGUGGACAUGAGGAUCACCCAUGUAGAAGGUGCAGAUC | 226 | 236 | – | –
CCGUGGCAAGGAUAUACGUAGGAGAGGAAGGCAAGAGAAGGACAUGAGGAUCACCCAUGUAGAAGGUGCAGAUC | 56.5 | 56.5 | – | –
CCGUUACAUGAGGAUCACCCAUGUGAGGAUAUCGAUGUGACUAGCAGCGUGCGGGACUCGAGAAGGCACUUGGC | 57.8 | 41.5 | – | –
CCUAUGUGAGGAUAUGGUGUUGGCCACAGGGAAAAGGUCCUCCAGAAGGCACAUGAGGAUCACCCAUGUCGUGA | 84.6 | 158 | – | –
CCUCAGGCGGAGGAUAUCUAACAACAAUAACAAAGAGAAGGCCGCACAUGAGGAUCACCCAUGUGUAUGGGCCG | 12.4 | 22.8 | – | –
CCUCCACAUGAGGAUCACCCAUGUCAGGAUAUCGUGUGUGCGUUUUCGGUCUUUCGUGCGAGAAGGGACGUCUG | 68.7 | 62.9 | – | –
CCUCCAUCAUGAGGAUAUGGCACCUUAUUGGUGCCAGAAGGCAUGUCUUUUGACAUGAGGAUCACCCAUGUAAUAAAUUGGAGG | – | – | 1280 | 127
CCUCCCUGAGGAUAUCCACCCUCAUACAUGAGGAUCACCCAUGUUCAACCCUGGGUUCCCGGAGAAGGCAGCCUCC | 706 | 650 | – | –
CCUCUGUAAGGAUAUACGGAGACGGCUGGAAUCAGUGGAAAGUAGAAGGUACAUGAGGAUCACCCAUGUGAGAC | 21.1 | 66.2 | – | –
CCUGUGUGAGGAUAUGGUGUUAAAAAAAAAAAAUAGCUCCUCCAGAAGGCACAUGAGGAUCACCCAUGUCGUGG | 33.5 | 69.2 | – | –
CCUGUUUGAUUCCUCUUAUACAUGAGGAUCACCCAUGUUAUCGAGGAUAUGCAUUAGAGUGUUUAGCAGAAGGCGAUGUAAUUG | 6.12 | 17.5 | – | –
CCUUAAAAGAUCCAAAAUUACAACAUGAGGAUCACCCAUGUGCAGGAUAUCGUGCCAGUGAUGUACGAGAAGGGCAGACUCUGC | 147 | 170 | – | –
CCUUUGAAGAUCCUAGUUUUCGACAUGAGGAUCACCCAUGUGCAGGAUAUCGUGCCAGUGAUGUGCGAGAAGGGCAGUCUCUGC | 110 | 112 | – | –
CGAAAACCACAGAAGGCCCGGGACAUGAGGAUCACCCAUGUAGAAAGUGGGAGGAUAUGUGUACGCGGCGUGCUGACCUCGUGA | – | – | 232 | 27.4
CGAAGUCCGUAGAAGGGUGACAUGAGGAUCACCCAUGUGCGAGCGGAUGGAGUCAGCGGCUCGCCACAGGAUAUACGGAGCACG | – | – | 30.6 | 65.3
CGACAGCACACAGGAUAUCCUCGACUUUGUCGAGGAGAAGGGUGUAAACAUGAGGAUCACCCAUGUAUGCUGUCGAAAUUUAAU | – | – | 308 | 30.7
CGAGGAGGAGUGAGGAUAUCGUGUUCGAAAGAACGUGAGAAGGCACAUGAGGAUCACCCAUGUGAUACUUUUCG | 13.6 | 28.8 | – | –
CGAGUCGGUUGCCCUGCAGUACAUGAGGAUCACCCAUGUCGGAGAAGGUGCACAAAGGAAUCGGGCAAGGAUAUCCGGCGUGAA | 8.21 | 7.98 | – | –
CGAGUGUAAGGAUAUUCGGCGCCAGGGAACGACCUGGCGUAGAAGAAGGUACAUGAGGAUCACCCAUGUGGUUA | 178 | 18.6 | – | –
